Assay results published in ChEMBL document CHEMBL1145834, “Novel selective hindlimb vasodilators: synthesis and biological activity of 1-acyl-4-aminopiperidine derivatives” (2003).

Columns and labels:
Format in all cases: functional, Canis lupus familiaris
Canis familiaris [1] = species: Canis familiaris; assay: Vasodilatory activity (at 10 nmol) relative to nifedipine (at 1 nmol) by femoral artery blood flow (FBF) in autoperfused canine femoral artery preparations.
Procedure, shortened: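 Dogs were anesthetized with pentobarbital (30 mg/kg iv, then 4 mg/kg/h infusion) and heparinized (700 U/kg, then 100 U/kg/h). The right femoral artery was autoperfused with carotid blood at 90 mL/min by pump. Flow was read by electromagnetic flowmeter in the circuit, and drugs were given intra-arterially by microsyringe. Ratio = effect of test compound (10 nmol) / effect of nifedipine (1 nmol). Means ± SE, n = 3 or 1.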

Canis familiaris [2] = species: Canis familiaris; assay: Vasodilatory activity (at 100 nmol) relative to nifedipine (at 10 nmol) by coronary artery blood flow (CBF) in isolated blood perfused canine heart preparations.
Procedure, shortened: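 The canine heart was isolated after pentobarbital (30 mg/kg iv), heparin (500 U/kg) and exsanguination. A septum–papillary muscle preparation was perfused with donor-dog blood via the anterior septal artery at constant 100 mmHg. It was preloaded to 2 g and paced at 120/min with 5 ms pulses at 1.2× threshold. Septal artery flow was read by electromagnetic flowmeter as CBF, and drugs were given intra-arterially. Ratio = effect of test compound (100 nmol) / effect of nifedipine (10 nmol). Means ± SE, n = 3 or 1.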

Canis familiaris [3] = assay: Cardiovascular effect upon blood pressure(BP) in anesthetized open-chest dogs at a dose of 10 ug/ kg administered intravenously
Procedure, shortened: (§1)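 Mongrel dogs anesthetized with pentobarbital sodium 30 mg/kg, open chest. Parameters allowed to stabilize, then drug given as single 10 μg/kg iv dose via femoral vein cannula. FBF and CBF expressed as % change from predose value; BP as change from predose value. Means ± SE, n = 3.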

Canis familiaris [4] = assay: Cardiovascular effect upon femoral artery blood flow(FBF) in anesthetized open-chest dogs at a dose of 10 ug/ kg administered intravenously; procedure, shortened: as §1
Canis familiaris [5] = assay: Cardiovascular effect upon coronary artery blood flow(CBF) in anesthetized open-chest dogs at a dose of 10 ug/ kg administered intravenously; procedure, shortened: as §1

## CCC(=O)Nc1c(C)cc(C(=O)N2CCC(N(C)CCc3ccccc3)CC2)cc1[N+](=O)[O-]
Canis familiaris [1]
  FBF Ratio: 0.24
Canis familiaris [2]
  CBF Ratio: 0.09

## CCc1cc(C(=O)N2CCC(N(C)CCc3ccccc3)CC2)cc2c1NC(=O)CC2.O=C(O)C(=O)O
Canis familiaris [3]
  BP: -26 mmHg
Canis familiaris [4]
  FBF % change: 54
Canis familiaris [5]
  CBF % change: 15
Canis familiaris [1]
  FBF Ratio: 1.07
Canis familiaris [2]
  CBF Ratio: 0.18

## Cc1cc2c(cc1C(=O)N1CCC(N(C)CCc3ccccc3)CC1)CCC(=O)N2.O=C(O)C(=O)O
Canis familiaris [3]
  BP: -13 mmHg
Canis familiaris [4]
  FBF % change: 41
Canis familiaris [5]
  CBF % change: 11
Canis familiaris [1]
  FBF Ratio: 3.01
Canis familiaris [2]
  CBF Ratio: 0.02

## CCc1cc(C(=O)N2CCC(N(C)CCc3ccccc3)CC2)cc2ccc(O)nc12.O=C(O)C(=O)O
Canis familiaris [3]
  BP: -22 mmHg
Canis familiaris [4]
  FBF % change: 78
Canis familiaris [5]
  CBF % change: 26
Canis familiaris [1]
  FBF Ratio: 0.96
Canis familiaris [2]
  CBF Ratio: 0.18

## COc1cc2nc(O)ccc2cc1C(=O)N1CCC(N(C)CCc2ccccc2)CC1
Canis familiaris [3]
  BP: -9 mmHg
Canis familiaris [4]
  FBF % change: 26
Canis familiaris [5]
  CBF % change: 7
Canis familiaris [1]
  FBF Ratio: 1.07
Canis familiaris [2]
  CBF Ratio: 0.04

## CN(CCc1ccccc1)C1CCN(C(=O)c2cc3c(c([N+](=O)[O-])c2)NC(=O)CC3)CC1
Canis familiaris [1]
  FBF Ratio: 0.68
Canis familiaris [2]
  CBF Ratio: 0.28

## CN(CCc1ccccc1)C1CCN(C(=O)c2ccc3c(c2)NC(=O)CC3)CC1
Canis familiaris [1]
  FBF Ratio: 0.19
Canis familiaris [2]
  CBF Ratio: 0.07

## CCC(=O)Nc1ccc(C(=O)N2CCC(N(C)CCc3ccccc3)CC2)cc1
Canis familiaris [3]
  BP: -7 mmHg
Canis familiaris [4]
  FBF % change: 38
Canis familiaris [5]
  CBF % change: 5
Canis familiaris [1]
  FBF Ratio: 1.23
Canis familiaris [2]
  CBF Ratio: 0.02

## CCC(=O)Nc1cc(C)c(C(=O)N2CCC(N(C)CCc3ccccc3)CC2)cc1C.Cl
Canis familiaris [1]
  FBF Ratio: 0.49
Canis familiaris [2]
  CBF Ratio: 0

## CN(CCc1ccccc1)C1CCN(C(=O)C2CC(=O)Nc3ccccc32)CC1.Cl (stereo not drawn)
Canis familiaris [3]
  BP: -15 mmHg
Canis familiaris [4]
  FBF % change: 101
Canis familiaris [5]
  CBF % change: 13
Canis familiaris [1]
  FBF Ratio: 0.85
Canis familiaris [2]
  CBF Ratio: 0.01

## CN(CCc1ccccc1)C1CCN(C(=O)c2cccc3c2NC(=O)CC3)CC1.Cl
Canis familiaris [1]
  FBF Ratio: 0.62
Canis familiaris [2]
  CBF Ratio: 0.09

## CCC(=O)Nc1c(C)cc(C(=O)N2CCC(N(C)CCc3ccccc3)CC2)cc1OC.Cl
Canis familiaris [3]
  BP: -14 mmHg
Canis familiaris [4]
  FBF Ratio: 48
Canis familiaris [5]
  CBF Ratio: 11
Canis familiaris [1]
  FBF Ratio: 0.7
Canis familiaris [2]
  CBF Ratio: 0

## Cc1cc(C(=O)N2CCC(N(C)CCc3ccccc3)CC2)cc2c1NC(=O)CC2.Cl
Canis familiaris [3]
  BP: -26 mmHg
Canis familiaris [4]
  FBF % change: 32
Canis familiaris [5]
  CBF % change: 13
Canis familiaris [1]
  FBF Ratio: 0.67
Canis familiaris [2]
  CBF Ratio: 0.14

## CCC(=O)Nc1ccc(C(=O)N2CCC(N(C)CCc3ccccc3)CC2)c(C)c1C.Cl
Canis familiaris [1]
  FBF Ratio: 0.43
Canis familiaris [2]
  CBF Ratio: 0

## CN(CCc1ccccc1)C1CCN(C(=O)c2ccc3c(c2)CCC(=O)N3)CC1.Cl
Canis familiaris [3]
  BP: -9 mmHg
Canis familiaris [4]
  FBF % change: 38
Canis familiaris [5]
  CBF % change: 11
Canis familiaris [1]
  FBF Ratio: 1.64
Canis familiaris [2]
  CBF Ratio: 0

## CN(CCc1ccccc1)C1CCN(C(=O)c2cccc3nc(O)ccc23)CC1.Cl
Canis familiaris [1]
  FBF Ratio: 0.32
Canis familiaris [2]
  CBF Ratio: 0.01

## CC(C)c1cc(C(=O)N2CCC(N(C)CCc3ccccc3)CC2)cc2c1NC(=O)CC2.Cl
Canis familiaris [3]
  BP: -19 mmHg
Canis familiaris [4]
  FBF % change: 73
Canis familiaris [5]
  CBF % change: 15
Canis familiaris [1]
  FBF Ratio: 1.13
Canis familiaris [2]
  CBF Ratio: 0.25

## COc1cc(C(=O)N2CCC(N(C)CCc3ccccc3)CC2)cc2ccc(O)nc12.Cl
Canis familiaris [3]
  BP: -10 mmHg
Canis familiaris [4]
  FBF % change: 55
Canis familiaris [5]
  CBF % change: 10
Canis familiaris [1]
  FBF Ratio: 1.36
Canis familiaris [2]
  CBF Ratio: 0.04

## CCC(=O)Nc1ccc(C(=O)N2CCC(N(C)CCc3ccccc3)CC2)cc1Cl.Cl
Canis familiaris [1]
  FBF Ratio: 1.71
Canis familiaris [2]
  CBF Ratio: 0.16

## CCC(=O)Nc1c(C)cc(C(=O)N2CCC(N(C)CCc3ccccc3)CC2)cc1Cl.Cl
Canis familiaris [1]
  FBF Ratio: 0.1
Canis familiaris [2]
  CBF Ratio: 0.08

## CCC(=O)Nc1ccc(C(=O)N2CCC(N(C)CCc3ccccc3)CC2)cc1[N+](=O)[O-].Cl
Canis familiaris [1]
  FBF Ratio: 0.29
Canis familiaris [2]
  CBF Ratio: 0.26

## CCCc1cc(C(=O)N2CCC(N(C)CCc3ccccc3)CC2)cc2ccc(O)nc12.Cl
Canis familiaris [3]
  BP: -22 mmHg
Canis familiaris [4]
  FBF % change: 67
Canis familiaris [5]
  CBF % change: 8
Canis familiaris [1]
  FBF Ratio: 1.61
Canis familiaris [2]
  CBF Ratio: 0.35

## CN(CCc1ccccc1)C1CCN(C(=O)c2cc([N+](=O)[O-])c3nc(O)ccc3c2)CC1.Cl
Canis familiaris [3]
  BP: -21 mmHg
Canis familiaris [4]
  FBF % change: 32
Canis familiaris [5]
  CBF % change: 9
Canis familiaris [1]
  FBF Ratio: 1.6
Canis familiaris [2]
  CBF Ratio: 1.15

## COc1cc2c(cc1C(=O)N1CCC(N(C)CCc3ccccc3)CC1)CCC(=O)N2.Cl
Canis familiaris [3]
  BP: -8 mmHg
Canis familiaris [4]
  FBF % change: 26
Canis familiaris [5]
  CBF % change: 8
Canis familiaris [1]
  FBF Ratio: 1.98
Canis familiaris [2]
  CBF Ratio: 0

## COC(=O)C1=C(C)NC(C)=C(C(=O)OC)C1c1ccccc1[N+](=O)[O-] [NIFEDIPINE]
Canis familiaris [3]
  BP: -37 mmHg
Canis familiaris [4]
  FBF % change: -28
Canis familiaris [5]
  CBF % change: 104
